Source: ChEMBL document CHEMBL3877303 (J Med Chem, 2017)
Activity calls are given as the source filed them. The rule behind the calls is not given here.

Experiments:
[1] = Cell cycle arrest in human K562 cells assessed as accumulation at G0/G1 phase at 1 uM after 24 hrs by propidium iodide/RNase staining based flow cytometry; type: functional
Summary of the method: (§1)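 Cells were exposed to serially diluted compound, then fixed in cold 70% ethanol overnight at -20 °C. They were stained with PI/RNase buffer for DNA-content cell-cycle analysis.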

[2] = biological target: T1, Mast/stem cell growth factor receptor Kit (Homo sapiens, UniProt P10721); settings: GISTT1, 1 uM
[3] = biological target: T1, Mast/stem cell growth factor receptor Kit; settings: 1 uM
[4] = biological target: T1, Mast/stem cell growth factor receptor Kit; settings: GISTT1, 1 uM; remark: listed apart in the source
[5] = biological target: T1, Mast/stem cell growth factor receptor Kit; settings: 1 uM; remark: listed apart in the source
[6] = biological target: T1, Mast/stem cell growth factor receptor Kit; settings: 1 uM; remark: listed apart in the source
[7] = biological target: Platelet-derived growth factor receptor beta (Homo sapiens, UniProt P09619); assay: Inhibition of Tel-fused PDGFR-beta (unknown origin) expressed in BAF3 cells assessed as growth inhibition measured after 72 hrs by CellTiter-Glo or CCK8 assay; type: cell-based
Summary of the method: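 BaF3 lines were made by retroviral transduction with kinase-fusion MSCV vectors packaged in HEK293T cells. Cells were selected with puromycin for 48 h, then selected again without IL-3 so growth depends on the introduced kinase. […] They were seeded at 1 to 2.5×10^4 cells/mL with compound dilutions and incubated 72 h. Viability was read by CellTiter-Glo luminescence or CCK-8 absorbance (450/655 nm), normalized to DMSO control; GI50 was curve-fitted from triplicate tests.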

[8] = Antiproliferative activity against human MEG01 cells measured after 72 hrs by CellTiter-Glo or CCK8 assay; type: functional; settings: MEG-01, 72 h
[9] = biological target: T2, BCR/ABL p210 fusion protein (Homo sapiens, UniProt A1Z199); assay: Inhibition of BCR/ABL p210 fusion protein mediated signaling pathways assessed as reduction in Stat5 phosphorylation at Y694 in human K562 cells at 0.01 to 3 uM measured after 2 hrs by immunoblotting; type: cell-based
Summary of the method: (§2)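 After an ice-cold PBS wash, cells were lysed in RIPA buffer (50 mM Tris pH 8.0) with protease and phosphatase inhibitors, and protein was quantified by BCA. Lysates were run on SDS-PAGE, transferred to PVDF and blocked in 5% milk/TBST. Phospho- and total proteins were probed by immunoblot with ECL detection; β-actin served as loading control.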

[10] = biological target: T2, BCR/ABL p210 fusion protein; assay: Inhibition of BCR/ABL p210 fusion protein mediated signaling pathways assessed as reduction in Stat5 phosphorylation at Y694 in human KU812 cells at 0.01 to 3 uM measured after 2 hrs by immunoblotting; type: cell-based; summary of the method: as §2
[11] = biological target: T1, Mast/stem cell growth factor receptor Kit; assay: Inhibition of c-KIT mediated signaling pathways assessed as reduction in S6K phosphorylation at T389 in human GISTT1 cells at 0.03 to 10 uM measured after 2 hrs by immunoblotting; type: cell-based; summary of the method: as §2
[12] = Cell cycle arrest in human KU812 cells assessed as accumulation at G0/G1 phase at 0.3 uM after 12 hrs by propidium iodide/RNase staining based flow cytometry; type: functional; summary of the method: as §1
[13] = tested on: GISTT1; assay: Induction of apoptosis in human GISTT1 cells assessed as increase in cleaved caspase-3 level at 0.1 to 3 uM by Western blot analysis; type: functional, cell-based
Summary of the method: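 Cells were treated with DMSO or serially diluted compound for the indicated periods. They were washed in ice-cold PBS and lysed in RIPA buffer with protease/phosphatase inhibitors, and protein was quantified by BCA. Lysates were resolved by SDS-PAGE, transferred to PVDF and blocked in 5% milk/TBST. Blots were probed for PARP and caspase-3, with β-actin as loading control, and detected by ECL.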

[14] = Oral bioavailability in Sprague-Dawley rat at 10 mg/kg; type: ADME, organism-based; settings: in vivo
Summary of the method: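 Male Sprague-Dawley rats, 6-8 weeks old, fasted overnight, dosed iv or po. Jugular vein blood (~0.2 mL, heparin) sampled at 1 min to 8 h (iv) or 5 min to 24 h (po). Plasma separated by centrifugation at 2-8 °C and stored at -80 °C before analysis.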

[15] = tested on: K562; assay: Induction of apoptosis in human K562 cells xenografted in nu/nu mouse administered daily via oral gavage measured 28 days post compound treatment by TUNEL staining based assay; type: functional, cell-based
Summary of the method: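 K562 xenograft tumors from daily orally dosed mice were fixed in 10% neutral-buffered formalin and paraffin-embedded. Six-micron sections were TUNEL-stained to detect apoptotic nuclei.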

[16] = biological target: T3, Discoidin domain-containing receptor 2 (Homo sapiens) (UniProt Q16832); assay: Inhibition of recombinant His-tagged human DDR2 cytoplasmic domain expressed in baculovirus expression system assessed as residual activity at 1 uM by KINOMEscan binding assay relative to control
T3 sequence (whole entry): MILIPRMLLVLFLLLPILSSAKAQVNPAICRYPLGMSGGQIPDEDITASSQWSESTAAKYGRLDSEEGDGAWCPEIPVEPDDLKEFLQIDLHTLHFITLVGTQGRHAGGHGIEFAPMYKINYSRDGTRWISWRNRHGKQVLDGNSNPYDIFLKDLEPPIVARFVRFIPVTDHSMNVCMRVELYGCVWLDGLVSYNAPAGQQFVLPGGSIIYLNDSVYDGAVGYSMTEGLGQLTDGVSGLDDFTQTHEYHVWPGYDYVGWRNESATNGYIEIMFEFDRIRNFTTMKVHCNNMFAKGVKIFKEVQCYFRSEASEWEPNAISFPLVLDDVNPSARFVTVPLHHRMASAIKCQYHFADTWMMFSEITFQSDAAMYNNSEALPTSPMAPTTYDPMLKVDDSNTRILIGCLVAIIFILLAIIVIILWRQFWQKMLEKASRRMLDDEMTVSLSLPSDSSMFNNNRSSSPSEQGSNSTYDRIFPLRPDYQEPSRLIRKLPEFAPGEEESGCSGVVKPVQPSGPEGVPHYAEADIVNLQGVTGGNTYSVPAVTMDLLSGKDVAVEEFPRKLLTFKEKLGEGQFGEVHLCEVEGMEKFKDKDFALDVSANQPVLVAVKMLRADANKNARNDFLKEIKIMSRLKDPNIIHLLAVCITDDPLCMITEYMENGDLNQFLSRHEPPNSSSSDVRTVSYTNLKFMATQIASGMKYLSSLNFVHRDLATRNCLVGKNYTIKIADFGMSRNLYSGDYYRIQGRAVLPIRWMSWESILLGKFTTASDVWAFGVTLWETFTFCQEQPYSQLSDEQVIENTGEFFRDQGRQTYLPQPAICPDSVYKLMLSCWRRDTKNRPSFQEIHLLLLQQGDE

[17] = Anticancer activity against human GISTT1 cells xenografted in nu/nu mouse assessed as tumor weight at 50 mg/kg, po administered daily via oral gavage measured 21 days post compound treatment (reference value: 2.86 g)

T1 sequence (P10721 whole entry): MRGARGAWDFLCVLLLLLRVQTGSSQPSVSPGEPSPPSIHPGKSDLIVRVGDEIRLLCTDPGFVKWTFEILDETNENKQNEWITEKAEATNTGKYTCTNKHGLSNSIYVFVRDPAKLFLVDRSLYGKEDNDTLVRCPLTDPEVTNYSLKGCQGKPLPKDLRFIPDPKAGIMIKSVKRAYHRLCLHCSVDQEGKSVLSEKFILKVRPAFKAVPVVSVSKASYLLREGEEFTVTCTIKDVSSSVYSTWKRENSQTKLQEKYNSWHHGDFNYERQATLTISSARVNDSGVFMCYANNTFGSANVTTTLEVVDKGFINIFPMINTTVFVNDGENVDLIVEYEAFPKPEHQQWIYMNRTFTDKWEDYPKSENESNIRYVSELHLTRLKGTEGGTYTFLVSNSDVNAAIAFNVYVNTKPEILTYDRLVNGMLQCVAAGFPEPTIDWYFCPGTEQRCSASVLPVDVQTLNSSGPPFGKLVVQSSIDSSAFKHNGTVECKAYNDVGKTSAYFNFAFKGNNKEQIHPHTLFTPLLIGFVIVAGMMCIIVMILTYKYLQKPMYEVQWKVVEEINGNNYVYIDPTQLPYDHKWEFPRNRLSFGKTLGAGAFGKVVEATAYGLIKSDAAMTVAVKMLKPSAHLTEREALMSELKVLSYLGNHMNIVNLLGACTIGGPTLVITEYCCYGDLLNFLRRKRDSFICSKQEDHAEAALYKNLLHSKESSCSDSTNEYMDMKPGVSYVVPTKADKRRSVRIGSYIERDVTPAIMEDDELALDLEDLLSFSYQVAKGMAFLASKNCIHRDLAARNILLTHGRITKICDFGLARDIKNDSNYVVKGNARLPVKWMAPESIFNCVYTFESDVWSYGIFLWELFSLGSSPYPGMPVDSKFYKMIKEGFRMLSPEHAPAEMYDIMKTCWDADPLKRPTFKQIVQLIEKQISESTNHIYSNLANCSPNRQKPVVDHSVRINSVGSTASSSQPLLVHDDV
T2 sequence (A1Z199 1-97): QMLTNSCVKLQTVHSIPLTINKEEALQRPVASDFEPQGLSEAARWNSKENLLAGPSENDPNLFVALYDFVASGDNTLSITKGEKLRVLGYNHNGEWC
Sequence of Platelet-derived growth factor receptor beta (P09619 whole entry, the tested form may be a part): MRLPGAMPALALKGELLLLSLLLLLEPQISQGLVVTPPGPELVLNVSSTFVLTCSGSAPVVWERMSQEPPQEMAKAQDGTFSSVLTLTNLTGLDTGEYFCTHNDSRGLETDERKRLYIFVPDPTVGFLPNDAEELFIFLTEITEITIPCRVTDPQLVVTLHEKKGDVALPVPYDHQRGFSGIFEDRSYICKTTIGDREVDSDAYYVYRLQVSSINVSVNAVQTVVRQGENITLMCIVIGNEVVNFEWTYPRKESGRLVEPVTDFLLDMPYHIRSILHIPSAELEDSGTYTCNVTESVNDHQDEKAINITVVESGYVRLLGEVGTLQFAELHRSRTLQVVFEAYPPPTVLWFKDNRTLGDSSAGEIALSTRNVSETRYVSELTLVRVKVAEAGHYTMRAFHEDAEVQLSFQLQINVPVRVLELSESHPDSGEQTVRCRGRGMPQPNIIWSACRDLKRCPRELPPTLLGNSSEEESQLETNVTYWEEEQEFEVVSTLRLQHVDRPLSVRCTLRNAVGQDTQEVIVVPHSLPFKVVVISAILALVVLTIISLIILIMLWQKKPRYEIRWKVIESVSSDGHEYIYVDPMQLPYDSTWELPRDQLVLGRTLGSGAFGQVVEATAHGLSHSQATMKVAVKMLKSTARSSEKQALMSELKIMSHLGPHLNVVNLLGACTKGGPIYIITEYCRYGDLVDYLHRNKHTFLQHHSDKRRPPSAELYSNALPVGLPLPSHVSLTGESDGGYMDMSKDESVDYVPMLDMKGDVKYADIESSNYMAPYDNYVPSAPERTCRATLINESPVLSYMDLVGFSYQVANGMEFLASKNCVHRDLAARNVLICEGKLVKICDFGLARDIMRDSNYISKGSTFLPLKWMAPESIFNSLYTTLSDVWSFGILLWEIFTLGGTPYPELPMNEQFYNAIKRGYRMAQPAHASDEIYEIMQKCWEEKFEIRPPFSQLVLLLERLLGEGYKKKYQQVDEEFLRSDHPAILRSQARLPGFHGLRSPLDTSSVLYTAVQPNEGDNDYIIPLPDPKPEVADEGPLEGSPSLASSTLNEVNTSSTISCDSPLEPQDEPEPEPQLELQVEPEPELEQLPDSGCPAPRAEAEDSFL

Compound | Activity [1] | inhibition [2] | inhibition [3] | inhibition [4] | inhibition [5] | inhibition [6] | GI50 [7] [nM] | GI50 [8] [nM] | inhibition [9] | inhibition [10] | inhibition [11] | Activity [12] | Activity [13] | bioavailability [14] [%] | Activity [15] | Activity [16] [%] | Activity [17] [g]
Cc1ccc(NC(=O)c2ccc(CN3CCN(C)CC3)cc2)cc1Nc1nccc(-c2cccnc2)n1 [IMATINIB] | Active | Active | Active | Active | Active | Active | – | – | – | – | – | – | – | – | – | – | –
Cc1ccc(C(=O)N2CCC(Oc3cc(NC(=O)c4ccc(CN5CCN(C)CC5)c(C(F)(F)F)c4)ccc3C)CC2)cn1 | – | – | – | – | – | – | 14 | 20 | Active | Active | Active | Active | Active | 47.5 | Dose-dependent effect | 0.65 | 2.19
